# Published values of several laboratories.
# Protocols differ between the studies behind these lines.
# Organism: Streptococcus pneumoniae
# Effect on: microbial growth
SMILES,technique,strain,endpoint,value
CN[C@@H]1[C@H](O)[C@H](NC)[C@H]2O[C@@]3(O)C(=O)C[C@@H](C)O[C@H]3O[C@@H]2[C@H]1O,broth dilution,DAW27,MIC,25 µg/mL
CCCCCCCCCCCCCCCC(=O)NS(=O)(=O)Oc1ccc(CCNC(=O)OC(C)(C)C)cc1,broth dilution,R6,MIC,50 µg/mL
CNC(=O)Oc1c2c(c(O)c3cc(CN4CCC4)ccc13)C(=O)C1=C(O)[C@]3(O)C(=O)C(C(N)=O)=C(O)[C@@H](N(C)C)[C@@H]3C[C@@H]1C2,broth dilution,ATCC49619,MIC,0.5 µg/mL
CN[C@H](CC(C)C)C(=O)N[C@H]1C(=O)N[C@@H](CC(N)=O)C(=O)N[C@H]2C(=O)N[C@H]3C(=O)N[C@H](C(=O)N[C@H](C(=O)O)c4cc(O)cc(O)c4-c4cc3ccc4O)[C@H](O)c3ccc(c(Cl)c3)Oc3cc2cc(c3O[C@@H]2O[C@H](CO)[C@@H](O)[C@H](O)[C@H]2O[C@H]2C[C@](C)(N)[C@H](O)[C@H](C)O2)Oc2ccc(cc2Cl)[C@H]1O,,,MIC,0.12 µg/mL
CCCCCCCCCCCCCCCCCc1cc(O)cc(O)c1,,,IC50,> 200 µM
C[C@H]1COCCN1c1nc(NCc2cccnc2C(F)(F)F)c2cccnc2n1,broth dilution,,MIC,32 to 64 µg/mL
CC(C)CCCCCCCCCCCCCCCc1cc(O)cc(O)c1,,,IC50,70 µM
COc1ccc2cc1Oc1cc(ccc1OC)CCC(N[C@@H]1CCCc3ccccc31)CCCC2 (some centres unmarked),broth dilution,,MIC,> 100 µg/mL
